Experimental data as given in ChEMBL document CHEMBL4680326, “Hit-to-lead optimization on aryloxybenzamide derivative virtual screening hit against SIRT” (Bioorg Med Chem, 2021).

Columns and labels:
[1] = molecular target: T1, NAD-dependent protein deacetylase sirtuin-1 (Homo sapiens) (UniProt Q96EB6); assay: Inhibition of recombinant N-terminal tagged human SIRT1 expressed in Escherichia coli at 100 uM using Fluor De Lys SIRT1 as substrate preincubated for 30 mins followed by substrate addition and measured after 1 hr in presence of NAD+ by fluorescence assay relative to control; details: time 90.0 min
T1 sequence (whole entry): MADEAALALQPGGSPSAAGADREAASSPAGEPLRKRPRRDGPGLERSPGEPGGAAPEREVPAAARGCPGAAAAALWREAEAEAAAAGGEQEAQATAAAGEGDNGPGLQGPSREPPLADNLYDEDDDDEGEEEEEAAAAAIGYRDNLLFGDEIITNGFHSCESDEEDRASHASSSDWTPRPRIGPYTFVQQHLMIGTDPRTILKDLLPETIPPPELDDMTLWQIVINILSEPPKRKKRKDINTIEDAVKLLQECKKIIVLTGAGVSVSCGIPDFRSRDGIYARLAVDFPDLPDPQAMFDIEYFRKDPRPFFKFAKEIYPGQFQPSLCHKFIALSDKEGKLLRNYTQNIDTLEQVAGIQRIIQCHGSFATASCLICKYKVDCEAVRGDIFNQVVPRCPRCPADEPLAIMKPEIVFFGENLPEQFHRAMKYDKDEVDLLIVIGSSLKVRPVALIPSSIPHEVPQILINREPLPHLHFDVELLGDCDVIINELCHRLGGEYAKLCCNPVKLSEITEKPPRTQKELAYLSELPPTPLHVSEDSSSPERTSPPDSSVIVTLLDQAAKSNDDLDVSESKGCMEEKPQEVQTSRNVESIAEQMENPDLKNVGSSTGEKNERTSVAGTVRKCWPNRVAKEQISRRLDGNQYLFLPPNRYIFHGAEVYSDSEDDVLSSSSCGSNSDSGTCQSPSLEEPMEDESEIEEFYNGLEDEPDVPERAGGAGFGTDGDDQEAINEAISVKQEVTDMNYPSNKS
How it was run: (§1)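 Human recombinant SIRT enzyme and compound (1% v/v final DMSO) in SIRT assay buffer were preincubated at 37 °C for 30 min. NAD⁺ and Fluor de Lys deacetylase substrate were then added. Fluorescence was read at excitation 360 nm, emission 460 nm. % inhibition was taken from inhibited wells relative to control wells.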

[2] = molecular target: T1, NAD-dependent protein deacetylase sirtuin-1 (Homo sapiens); assay: Inhibition of recombinant N-terminal tagged human SIRT1 expressed in Escherichia coli at 300 uM using Fluor De Lys SIRT1 as substrate preincubated for 30 mins followed by substrate addition and measured after 1 hr in presence of NAD+ by fluorescence assay relative to control; details: time 90.0 min; how it was run: as §1
[3] = molecular target: T2, NAD-dependent protein deacetylase sirtuin-2 (Homo sapiens) (UniProt Q8IXJ6); assay: Inhibition of recombinant N-terminal tagged human SIRT2 expressed in Escherichia coli at 300 uM using Fluor De Lys SIRT2 as substrate preincubated for 30 mins followed by substrate addition and measured after 1 hr in presence of NAD+ by fluorescence assay relative to control; details: time 90.0 min; how it was run: as §1
T2 sequence (whole entry): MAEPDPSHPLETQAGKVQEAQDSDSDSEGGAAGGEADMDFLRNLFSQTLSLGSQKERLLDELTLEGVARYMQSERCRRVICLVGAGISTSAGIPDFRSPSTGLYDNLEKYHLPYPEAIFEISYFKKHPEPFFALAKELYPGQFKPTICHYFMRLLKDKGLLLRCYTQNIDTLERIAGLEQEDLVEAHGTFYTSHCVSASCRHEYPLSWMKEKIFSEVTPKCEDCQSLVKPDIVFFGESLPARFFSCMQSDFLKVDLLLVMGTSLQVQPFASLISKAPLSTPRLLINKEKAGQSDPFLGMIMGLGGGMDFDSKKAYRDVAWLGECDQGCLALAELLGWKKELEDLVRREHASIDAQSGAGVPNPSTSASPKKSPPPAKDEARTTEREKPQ

[4] = molecular target: T3, NAD-dependent protein deacetylase sirtuin-3, mitochondrial (Homo sapiens) (UniProt Q9NTG7); assay: Inhibition of recombinant N-terminal tagged human SIRT3 (102 to 399 residues) expressed in Escherichia coli at 300 uM using Fluor De Lys SIRT2 as substrate preincubated for 30 mins followed by substrate addition and measured after 1 hr in presence of NAD+ by fluorescence assay relative to control; details: time 90.0 min; how it was run: as §1
T3 sequence (whole entry): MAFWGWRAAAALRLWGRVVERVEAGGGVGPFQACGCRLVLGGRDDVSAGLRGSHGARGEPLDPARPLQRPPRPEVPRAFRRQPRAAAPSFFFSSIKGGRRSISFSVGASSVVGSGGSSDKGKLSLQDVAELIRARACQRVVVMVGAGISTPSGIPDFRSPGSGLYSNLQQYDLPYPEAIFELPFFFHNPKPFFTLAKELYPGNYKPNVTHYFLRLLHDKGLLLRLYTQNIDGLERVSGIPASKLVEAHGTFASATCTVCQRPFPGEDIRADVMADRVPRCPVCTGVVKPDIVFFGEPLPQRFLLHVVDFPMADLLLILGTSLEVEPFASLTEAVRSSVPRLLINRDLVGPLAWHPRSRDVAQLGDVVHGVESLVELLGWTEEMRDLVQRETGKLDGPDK

MCF7 [5] = assay: Cytotoxicity against human MCF7 cells assessed as reduction in cell viability measured after 48 hrs by MTT assay; assay type: functional, cell-based; details: MCF7, 48 h
How it was run: (§2)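 MCF-7 cells were grown in DMEM with 10% FBS and 1% penicillin–streptomycin to 70% confluency. 180 µl of a 5 × 10⁴ cells/ml suspension was seeded per well and held 24 h at 37 °C in 5% CO₂. Cells were exposed to 1, 10, 25, 50, 100 or 200 µM, then treated with MTT (5 mg/ml) for 4 h and read at 540 nm. Untreated cells served as control. Done in triplicate; IC50 from linear regression of concentration vs % viable cells.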

MCF7 [6] = assay: Cytotoxicity against human MCF7 cells assessed as reduction in cell viability measured after 72 hrs by MTT assay; assay type: functional, cell-based; details: MCF7, 72 h; how it was run: as §2
[7] = molecular target: T2, NAD-dependent protein deacetylase sirtuin-2 (Homo sapiens); assay: Inhibition of recombinant N-terminal tagged human SIRT2 expressed in Escherichia coli at 100 uM using Fluor De Lys SIRT2 as substrate preincubated for 30 mins followed by substrate addition and measured after 1 hr in presence of NAD+ by fluorescence assay relative to control; details: time 90.0 min; how it was run: as §1

Row | SMILES | inhibition [1] [%] | inhibition [2] [%] | inhibition [3] [%] | inhibition [4] [%] | inhibition [7] [%] | IC50 (MCF7 [5]) [µM] | IC50 (MCF7 [6]) [µM]
1 | O=C(c1ccc(Oc2ccccc2)cc1)N1CCc2ccccc2C1 | 21.5 |  |  |  |  |  | 
2 | Cc1ccc(Oc2cccc(C(=O)N[C@@H](C)c3ccccc3)c2)nn1 |  | 31.4 | 42.5 | 18.2 |  | 328 | > 1000
3 | CC(C)N1CCN(C(=O)c2cccc(Oc3ccccc3)c2)CC1 | 48.1 |  |  |  |  | 465 | 321
4 | O=C(c1cccc(Oc2ccccc2)c1)N1CCc2ccccc2C1 | 56.5 |  |  |  | 10.8 | 159 | 147
5 | ON=C(c1cccc(Oc2ccccc2)c1)N1CCc2ccccc2C1 | 47.2 |  |  |  | 51.6 | 41.1 | 33.1

Now from value to compound, other results behind:

Row | inhibition [1] [%] | inhibition [2] [%] | inhibition [3] [%] | inhibition [4] [%] | inhibition [7] [%] | SMILES | IC50 (MCF7 [5]) [µM] | IC50 (MCF7 [6]) [µM]
6 | 36.1 |  |  |  |  | CC(=O)c1ccc(NC(=O)c2ccc(Oc3ccccc3)cc2)cc1 |  | 
7 |  |  |  |  | 11.1 | CC(=O)c1ccc(NC(=O)c2cccc(Oc3ccccc3)c2)cc1 |  | 
8 | 36.1 |  |  |  | 17.1 | O=C(Nc1ccc2ccccc2c1)c1cccc(Oc2ncccn2)c1 |  | 
9 |  |  |  |  | 98.4 | Cc1ccc(C(=O)Nc2ccc(S(=O)(=O)O)c3cc(S(=O)(=O)O)cc(S(=O)(=O)O)c23)cc1NC(=O)c1cccc(NC(=O)Nc2cccc(C(=O)Nc3cc(C(=O)Nc4ccc(S(=O)(=O)O)c5cc(S(=O)(=O)O)cc(S(=O)(=O)O)c45)ccc3C)c2)c1 |  | 
10 | 46 |  |  |  |  | NC(=O)c1ccc(NC(=O)c2ccc(Oc3ccccc3)cc2)cc1 | 524 | 356
